From ChEMBL document CHEMBL4028890, “A Positive Allosteric Modulator of the Serotonin 5-HT2C Receptor for Obesity” (J Med Chem, 2017)
Active and inactive are the calls of the source. The calls are words filed in the database; no cut-off is given here.

What was measured:
[1] = molecular target: T1, 5-hydroxytryptamine receptor 2C (Homo sapiens) (UniProt P28335); assay: Positive allosteric modulation of human 5-HT2C receptor expressed in human HeLa-K1 cells assessed as potentiation of 5-HT-induced inositol monophosphate release at 10 uM after 20 mins by HTRF assay relative to control; assay type: functional, cell-based
T1 sequence (whole entry): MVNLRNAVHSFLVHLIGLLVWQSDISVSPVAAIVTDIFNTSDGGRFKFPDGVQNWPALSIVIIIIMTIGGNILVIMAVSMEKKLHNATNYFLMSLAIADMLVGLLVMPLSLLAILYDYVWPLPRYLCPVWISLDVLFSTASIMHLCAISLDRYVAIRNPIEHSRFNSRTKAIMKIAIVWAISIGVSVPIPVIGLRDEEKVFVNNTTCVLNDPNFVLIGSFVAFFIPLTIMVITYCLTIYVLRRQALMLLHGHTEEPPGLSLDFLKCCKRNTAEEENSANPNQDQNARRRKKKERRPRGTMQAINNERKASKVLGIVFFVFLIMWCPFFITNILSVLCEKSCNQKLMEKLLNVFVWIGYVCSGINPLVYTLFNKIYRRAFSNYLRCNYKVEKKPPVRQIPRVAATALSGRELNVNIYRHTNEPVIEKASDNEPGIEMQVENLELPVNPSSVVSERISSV
Summary of the method: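 IP-One HTRF assay in CHO-K1 cells (human 5-HT2A, 5-HT2B) or HeLa-K1 cells (human 5-HT2C), seeded and grown 24 h at 37 °C. Test compound and/or 5-HT added in stimulation buffer, then 20 min at 37 °C before IP1 read-out. Data normalized to 5-HT maximal effect and fitted by nonlinear regression. Triplicates, mean ± SD.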

Rattus norvegicus [2] = organism: Rattus norvegicus; assay: Toxicity in Wistar rat assessed as induction of malaise at 0.4 M measured 30 mins for 2 days by conditioned taste aversion test; conditions: in vivo, 0.5 h
Summary of the method: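 Rats water-deprived 24 h, then trained to drink from a graded bottle in 30 min sessions for 4 days. On day 5, 0.1% saccharin replaced water, and 30 min later rats got ip vehicle, compound (2 mg/kg) or LiCl (0.4 M, 7.5 mL/kg). Water intake was recorded over 30 min on the next 2 days, then a water or saccharin choice was measured.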

Rattus norvegicus [3] = assay: Antiobesity activity in Wistar rat assessed as reduction in food intake at 2 mg/kg, ip after 4 hrs; assay type: functional, organism-based
Summary of the method: (§1)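 Male Wistar rats, 200−250 g, aged 10−12 weeks, food-deprived 16 h before refeeding. Compound given ip in sterile saline; food and water intake measured at 30, 60, 120 and 240 min after food presentation. Where used, antagonist (3 mg/kg, ip) or other pretreatments were injected 30 min before the compound. Mean ± SEM, at least eight rats per group.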

Rattus norvegicus [4] = assay: Antiobesity activity in Wistar rat assessed as reduction in food intake at 2 mg/kg, ip after 4 hrs in presence of 5-HT2C antagonist SB-242084; assay type: functional, organism-based; summary of the method: as §1
Rattus norvegicus [5] = assay: Antiobesity activity in Wistar rat assessed as reduction in food intake at 2 mg/kg, ip measured up to 4 hrs; assay type: functional, organism-based; summary of the method: as §1

| Structure (SMILES) | Activity [1] [%] | other results |
| --- | --- | --- |
| c1ccc(Cn2cc(CNc3cncnc3)c3ccccc32)cc1 | 20 | – |
| Clc1ccccc1Cn1cc(CNc2cccnc2)c2ccccc21 | 7 | – |
| [Cl-].[Li+] [CHLOROLITHIUM] | – | Activity (Rattus norvegicus [2]): Toxic |
| COc1ccc(Cn2cc(CNc3cccnc3)c3ccccc32)cc1 | 6 | – |
| Brc1cccc(Cn2cc(CNc3cccnc3)c3ccccc32)c1 | 7 | – |
| c1ccc(Cn2cc(CNc3ccccn3)c3ccccc32)cc1 | 25 | – |
| COc1ccccc1Cn1cc(CNc2cccnc2)c2ccccc21 | 0 | – |
| Clc1cccc(Cn2cc(CNc3cccnc3)c3ccccc32)c1 | 26 | – |
| Cc1ccccc1Cn1cc(CNc2cccnc2)c2ccccc21 | 7 | – |
| c1cncc(NCc2cn(CC3CC3)c3ccccc23)c1 | 0 | – |
| Cc1ncccc1NCc1cn(Cc2ccccc2)c2ccccc12 | 0 | – |
| c1ccc(Cn2cc(CNc3ccncn3)c3ccccc32)cc1 | 0 | – |
| Fc1ccccc1Cn1cc(CNc2cccnc2)c2ccccc21 | 6 | – |
| Cc1cccc(Cn2cc(CNc3cccnc3)c3ccccc32)c1 | 27 | – |
| c1ccc(Cn2cc(CNc3cccnn3)c3ccccc32)cc1 | 9 | – |
| O=C1Nc2cc(Cl)c(Cl)cc2N2CCNC[C@H]12 | – | Activity (Rattus norvegicus [3]): inactive; Activity (Rattus norvegicus [4]): inactive; Activity (Rattus norvegicus [5]): Active |
| Fc1cccc(Cn2cc(CNc3cccnc3)c3ccccc32)c1 | 22 | – |
| c1ccc(Cn2cc(CNc3ncccn3)c3ccccc32)cc1 | 0 | – |
| Clc1ccc(Cn2cc(CNc3cccnc3)c3ccccc32)cc1 | 13 | – |
